ABHD5-PLIN5 inh: ABHD5-PLIN5 interaction inhibitors, primary screen, cell lysate, split luciferase complementation, luminescence; inhibition, % at 4 µM; Split G. princeps luciferase complementation, 4 h; AID 602281, 2012; 360,000 compounds, 0.78% hits;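 active = inhibition above the mean inhibition across every tested compound plus 3 SD, cut at about 22% in these data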;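 also: 0% = DMSO only wells and the 100% control is not disclosed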
TLR9-MyD88 inh: inhibitors of TLR9-MyD88 association in cells, primary screen, cell-based, CHO, BLA complementation, fluorescence; CCF4 FRET ratio; inhibition, % at 4.98 µM; 340,000 compounds, 0.21% hits;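 active = inhibition above the mean over all tested compounds plus 3 SD, cut at about 21% in these data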;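 also: 0% = DMSO only wells and 100% = clavulanate BLA inhibitor control wells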
Beta2AR agonist: beta2AR agonists driving receptor internalization, primary screen, cell-based, FAP fluorogen, flow cytometry; Beta-2 adrenergic receptor (Homo sapiens), P07550; Am2.2-beta2AR cells; response, % (concentration not given with the values); 340,000 compounds, 0.43% hits; AID 504454, 2011;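 active = response above a set limit, near 3 SD of response in nonfluorescent compounds, cut at about 42% in these data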
Dynein transport: inhibitors of GR-EGFP nuclear translocation, primary screen, dynein cargo transport inhibitor project, imaging, high-content, 3617.4 mouse cells | z-score, hits read low | AID 1381, 2008 | test concentration mostly 20 µM; stimulated with dexamethasone, 1 µM; stronger effect = lower value | 220,000 compounds, 0.47% hits;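 active = plate z-score of nuclear minus cytoplasmic receptor signal below a set negative limit, without overly bright fluorescence or cell loss, cut at about -3.5 in these data, passing the limit was not always enough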;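 also: z-score of nuclear minus cytoplasmic ring GR-EGFP intensity difference per well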
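Also added – dexamethasone, 1.0 µM final · Buffer or medium – tet-free, stripped-serum medium · Schedule – induction 48 h, compound 1 h, agonist 30 min · Detection – formaldehyde fixation, Hoechst nuclear stain, 10x automated fluorescence imaging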
NOD2 RIPK2 PPI: NOD2-RIPK2 binding disruptors in cells, primary screen, fluorescence, CHO cells, BLA complementation. Receptor-interacting serine/threonine-protein kinase 2 (Homo sapiens), O43353. CCF4 ratio. 360,000 compounds, 0.38% hits. inhibition, % at 4.98 µM; in the data active = inhibition above about 21%;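 also: 0% = vehicle only and 100% = reference blocker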
Target sequence (O43353 whole entry, looked up): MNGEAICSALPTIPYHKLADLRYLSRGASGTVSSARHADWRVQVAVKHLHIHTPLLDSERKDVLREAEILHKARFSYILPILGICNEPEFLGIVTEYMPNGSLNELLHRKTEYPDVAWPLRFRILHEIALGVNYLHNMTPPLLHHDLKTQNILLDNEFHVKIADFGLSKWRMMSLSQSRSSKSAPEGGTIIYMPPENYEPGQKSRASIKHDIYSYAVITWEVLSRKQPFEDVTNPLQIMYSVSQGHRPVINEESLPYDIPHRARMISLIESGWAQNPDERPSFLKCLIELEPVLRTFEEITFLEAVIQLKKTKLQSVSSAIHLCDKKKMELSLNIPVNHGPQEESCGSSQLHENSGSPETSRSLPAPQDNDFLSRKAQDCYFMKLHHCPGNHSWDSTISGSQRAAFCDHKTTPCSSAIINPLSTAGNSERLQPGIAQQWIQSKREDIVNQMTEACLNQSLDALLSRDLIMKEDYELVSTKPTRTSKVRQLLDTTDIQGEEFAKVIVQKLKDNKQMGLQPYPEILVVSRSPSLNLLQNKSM
TLR4-MyD88 BLA: inhibitors of TLR4-MyD88 association in cells, primary screen, cell-based, HeLa CL3-4, BLA complementation, FRET ratio; 200,000 compounds, 0.18% hits; inhibition, % at 8.4 µM; HeLa CL3-4 TLR4/MyD88 BLA complementation; in the data active = inhibition above about 25%;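 also: 0% = vehicle and 100% = reference inhibitor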
ABHD5 PLIN5 conf: ABHD5-PLIN5 interaction inhibitors, confirmation, biochemical, luminescence; shares compounds with ABHD5-PLIN5 inh; inhibition, % at 4 µM; 2,200 compounds, 67% hits; AID 651612, 2012; in the data active = inhibition above about 23%;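 also: 0% = DMSO vehicle wells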
HNF4 counter: HNF4 dimerization inhibitors, counter-screen for ABHD5-PLIN5 interaction inhibitor project, biochemical, split-luciferase complementation, luminescence. 2,200 compounds, 77% hits. shares compounds with ABHD5-PLIN5 inh. inhibition, % at 4 µM;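 active = mean inhibition across replicate wells exceeding the computed hit threshold, cut at about 13% in these data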;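 also: light from luciferase halves that rejoin when HNF4 fusion proteins dimerize; 0% = DMSO only wells and the 100% control is not given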
NOD2-RIPK2 conf: NOD2-RIPK2 binding disruptors, retest, confirmation, fluorescence, CHO cells, BLA complementation, triplicate; shares compounds with NOD2 RIPK2 PPI; CCF4 FRET; inhibition, % at 4.98 µM; 1,200 compounds, 70% hits; AID 624370, 2012;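 active = mean inhibition across replicates above a set limit taken from the earlier primary screen, cut at about 21% in these data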;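 also: 0% = DMSO-only wells and the high end = clavulanate BLA-blocked wells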
BLA counter: NOD2-RIPK2 counterscreen BLA reporter activity. inhibition, % at 4.98 µM. CHO BLA reporter, CCF4 FRET ratio. shares compounds with NOD2 RIPK2 PPI. AID 624371. 1,200 compounds, 57% hits;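 active = mean inhibition above the low-control mean inhibition plus three low-control SD, cut at about 11% in these data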;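 also: 0% = DMSO only wells and 100% = clavulanate high control wells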
An asterisk follows results filed as active; . = not tested or not shown. The list is not random: actives were taken first. Their share in the collection is about 1.6%.

SMILES | ABHD5-PLIN5 inh | TLR9-MyD88 inh | Beta2AR agonist | Dynein transport | NOD2 RIPK2 PPI | TLR4-MyD88 BLA | ABHD5 PLIN5 conf | HNF4 counter | NOD2-RIPK2 conf | BLA counter
Cc1[nH]c2ccccc2c1C1=CC(=O)C=CC1=O | 49* | 16 | 32 | . | 45* | . | 46* | 80* | 62* | 13*
COC(=O)C1=CN(c2ccccc2OC)C(N)=C(C#N)C1c1cccc([N+](=O)[O-])c1 (configuration not stated) | 4 | . | . | . | 2 | . | . | . | . | .
COc1cc(N=c2ssnc2Cl)cc(OC)c1 | -2 | 0 | 30 | -4.2 | -17 | -26 | . | . | . | .
O=C(NCc1ccccc1)C(CCc1ccccc1)n1c(=O)c(-c2ccccc2)nc2ccccc21 (configuration not stated) | 38* | . | . | . | 29* | . | 41* | 28* | 6 | 1
COc1ccc(C(=O)/C=C2/C(=O)Nc3ccccc32)c(OC)c1 | 69* | 5 | 23 | . | 31* | . | 95* | 98* | 30* | -1
Cc1ccc(S(=O)(=O)NCc2nnnn2-c2ccc(F)cc2)cc1 | -1 | -8 | . | . | -6 | . | . | . | . | .
O=CC(O)C1OC(=O)C(O)C1O (configuration not stated) | 4 | 3 | -13 | . | -1 | . | . | . | . | .
NC(CCC(=O)NC(CS)C(=O)NCC(=O)O)C(=O)O (configuration not stated) | -37 | 11 | 1 | . | -6 | . | . | . | . | .
Cc1ccc(CS(=O)(=O)c2ncc(Cl)c(C(=O)Nc3nnc(C(C)C)s3)n2)cc1 | 57* | 11 | 14 | . | 48* | . | 87* | 55* | 45* | 31*
C=CC(=O)N1C/C(=C/c2ccc(Cl)cc2)C(=O)/C(=C\c2ccc(Cl)cc2)C1 | 94* | 8 | 25 | . | 45* | . | 104* | 110* | 54* | 7
C=C(CN(C)C)C(=O)c1ccc(OC2OC(COC(C)=O)C(OC(C)=O)C(OC(C)=O)C2OC(C)=O)cc1 (configuration not stated) | 39* | 8 | 25 | . | 27* | . | 99* | 106* | 74* | 24*
Cc1ccc(/C(C#N)=C\c2ccc(N3CCOCC3)o2)cc1 | 88* | 15 | -38 | -3 | 42* | 12 | 62* | 106* | 32* | 27*
C=C1C(=O)[C@]23C[C@H]1CCC2[C@]1(C)CCC[C@@](C)(C(=O)O)C1C[C@@H]3O (some centres not stated) | 51* | . | . | . | 22* | . | 46* | 102* | 33* | 2
O=S(=O)(c1cnc(Cl)c(Cl)c1)N1CCCc2ccccc21 | 1 | 0 | -1 | -1.6 | 4 | 7 | . | . | . | .
O=C(Nc1ccccc1Cl)Nc1ccnn1C1CCN(C(=O)C2CCOC2)CC1 (configuration not stated) | 4 | -13 | . | . | 5 | . | . | . | . | .
C=CC(=O)N1C/C(=C/c2ccccc2)C(=O)/C(=C\c2ccccc2)C1 | 101* | -5 | 29 | . | 45* | . | 103* | 107* | 43* | 6

From PubChem
